Test results as given in ChEMBL document CHEMBL1151428, “Capability of 11 antipneumococcal antibiotics to select for resistance by multistep and single-step methodologies” (2007).
Values after ≈ are worked out from the molar mass of the structure shown.

Tests used:
Format in all cases: functional
Streptococcus pneumoniae [1] = test: Antimicrobial activity against drug-resistant Streptococcus pneumoniae isolate 1635 after 50 passages by multi-step resistance selection technique
Method in brief: (§1)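 Daily serial passage in subinhibitory drug levels in 1 ml cation-adjusted Mueller-Hinton broth with 5% lysed horse blood; fresh broth for tigecycline. Each day, 10 μl were taken from the tube one to two dilutions below the MIC whose turbidity matched the growth control, and used to set the next MIC. MIC by macrodilution.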

Streptococcus pneumoniae [2] = test: Antimicrobial activity against drug-resistant Streptococcus pneumoniae isolate 1635 by NCCLS M7-A7 method
Streptococcus pneumoniae [3] = test: Antimicrobial activity against drug-resistant Streptococcus pneumoniae isolate 3243 after 41 passages with clarithromycin measured after 10 antibiotic-free subculture by multi-step resistance selection technique
Streptococcus pneumoniae [4] = test: Antimicrobial activity against drug-resistant Streptococcus pneumoniae isolate 3243 after 50 passages by multi-step resistance selection technique
Method in brief: as §1, with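 “MIC. […]” for “MIC.”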

Streptococcus pneumoniae [5] = test: Antimicrobial activity against drug-resistant Streptococcus pneumoniae isolate 3243 by NCCLS M7-A7 method
Streptococcus pneumoniae [6] = test: Antimicrobial activity against drug-resistant Streptococcus pneumoniae isolate 3676 after 50 passages with moxifloxacin measured after 10 antibiotic-free subculture by multi-step resistance selection technique
Streptococcus pneumoniae [7] = test: Antimicrobial activity against drug-resistant Streptococcus pneumoniae isolate 3274 by NCCLS M7-A7 method
Streptococcus pneumoniae [8] = test: Antimicrobial activity against drug-resistant Streptococcus pneumoniae isolate 2527 after 14 passages with gemifloxacin measured after 10 antibiotic-free subculture by multi-step resistance selection technique
Method in brief: (§2)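 Mutants selected by daily broth passage in subinhibitory drug in cation-adjusted Mueller-Hinton broth with 5% lysed horse blood. Stability was tested by 10 daily passages on blood agar without antibiotic, then macrodilution MIC.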

Streptococcus pneumoniae [9] = test: Antimicrobial activity against drug-resistant Streptococcus pneumoniae isolate 2527 after 14 passages by multi-step resistance selection technique
Method in brief: as §1, with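 “MIC. […]” for “MIC.”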

Streptococcus pneumoniae [10] = test: Antimicrobial activity against drug-resistant Streptococcus pneumoniae isolate 2527 by NCCLS M7-A7 method
Streptococcus pneumoniae [11] = test: Antimicrobial activity against drug-resistant Streptococcus pneumoniae isolate 1077 after 49 passages with clindamycin measured after 10 antibiotic-free subculture by multi-step resistance selection technique
Streptococcus pneumoniae [12] = test: Antimicrobial activity against drug-resistant Streptococcus pneumoniae isolate 1077 after 50 passages by multi-step resistance selection technique; method in brief: as §1
Streptococcus pneumoniae [13] = test: Antimicrobial activity against drug-resistant Streptococcus pneumoniae isolate 1076 after 35 passages with moxifloxacin measured after 10 antibiotic-free subculture by multi-step resistance selection technique; method in brief: as §2
Streptococcus pneumoniae [14] = test: Antimicrobial activity against drug-resistant Streptococcus pneumoniae isolate 3009 after 21 passages with gemifloxacin measured after 10 antibiotic-free subculture by multi-step resistance selection technique; method in brief: as §2
Streptococcus pneumoniae [15] = test: Antimicrobial activity against drug-resistant Streptococcus pneumoniae isolate 3009 after 21 passages by multi-step resistance selection technique
Method in brief: as §1, with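 “MIC. […]” for “MIC.”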

Streptococcus pneumoniae [16] = test: Antimicrobial activity against drug-resistant Streptococcus pneumoniae isolate 3676 by NCCLS M7-A7 method
Streptococcus pneumoniae [17] = test: Antimicrobial activity against drug-resistant Streptococcus pneumoniae isolate 3665 after 38 passages with moxifloxacin measured after 10 antibiotic-free subculture by multi-step resistance selection technique
Streptococcus pneumoniae [18] = test: Antimicrobial activity against drug-resistant Streptococcus pneumoniae isolate 24 after 14 passages by multi-step resistance selection technique
Method in brief: as §1, with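 “MIC. […]” for “MIC.”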

Streptococcus pneumoniae [19] = test: Antimicrobial activity against drug-resistant Streptococcus pneumoniae isolate 3243 after 29 passages by multi-step resistance selection technique
Method in brief: (§3)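 Daily serial passage in subinhibitory drug in cation-adjusted Mueller-Hinton broth with 5% lysed horse blood, 1 ml per tube, fresh broth for tigecycline. Each day, 10 μl was taken from the tube one to two dilutions below the MIC whose turbidity matched the growth control and used for the next MIC. Passaging ran until MIC rose ≥8 times, minimum 14 and maximum 50 passages. Clone MICs were read by macrodilution.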

Streptococcus pneumoniae [20] = test: Antimicrobial activity against drug-resistant Streptococcus pneumoniae isolate 3274 after 48 passages by multi-step resistance selection technique; method in brief: as §3
Streptococcus pneumoniae [21] = test: Antimicrobial activity against drug-resistant Streptococcus pneumoniae isolate 1077 after 15 passages by multi-step resistance selection technique; method in brief: as §3
Streptococcus pneumoniae [22] = test: Antimicrobial activity against drug-resistant Streptococcus pneumoniae isolate 1076 after 14 passages by multi-step resistance selection technique
Method in brief: as §1, with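 “MIC. […]” for “MIC.”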

Streptococcus pneumoniae [23] = test: Antimicrobial activity against drug-resistant Streptococcus pneumoniae isolate 37 after 14 passages by multi-step resistance selection technique
Method in brief: (§4)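 Daily serial passage in broth at subinhibitory drug levels: 1 ml cation-adjusted Mueller-Hinton broth with 5% lysed horse blood; fresh broth for tigecycline. Each day 10 μl inoculum taken from the tube one to two dilutions below MIC matching growth-control turbidity, used to set next MIC. Continued until ≥8-fold MIC rise, minimum 14, maximum 50 passages; MIC read by macrodilution.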

Streptococcus pneumoniae [24] = test: Antimicrobial activity against drug-resistant Streptococcus pneumoniae isolate 3413 after 30 passages by multi-step resistance selection technique; method in brief: as §3
Streptococcus pneumoniae [25] = test: Antimicrobial activity against drug-resistant Streptococcus pneumoniae isolate 3676 after 14 passages by multi-step resistance selection technique; method in brief: as §4
Streptococcus pneumoniae [26] = test: Antimicrobial activity against drug-resistant Streptococcus pneumoniae isolate 3665 after 14 passages by multi-step resistance selection technique
Method in brief: as §1, with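 “MIC. […]” for “MIC.”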

| Compound | MIC (Streptococcus pneumoniae [1]) | MIC (Streptococcus pneumoniae [2]) | MIC (Streptococcus pneumoniae [3]) | MIC (Streptococcus pneumoniae [4]) | MIC (Streptococcus pneumoniae [5]) | MIC (Streptococcus pneumoniae [6]) | MIC (Streptococcus pneumoniae [7]) | MIC (Streptococcus pneumoniae [8]) | MIC (Streptococcus pneumoniae [10]) | MIC (Streptococcus pneumoniae [11]) | MIC (Streptococcus pneumoniae [12]) | MIC (Streptococcus pneumoniae [13]) | MIC (Streptococcus pneumoniae [14]) | MIC (Streptococcus pneumoniae [16]) | MIC (Streptococcus pneumoniae [17]) | other results |
| --- | --- | --- | --- | --- | --- | --- | --- | --- | --- | --- | --- | --- | --- | --- | --- | --- |
| CO/N=C1\CN(c2nc3c(cc2F)c(=O)c(C(=O)O)cn3C2CC2)CC1CN (centres undefined) [GEMIFLOXACIN] | 0.06 µg/mL (≈ 0.154 µM) | 0.016 µg/mL (≈ 0.0411 µM) | 0.03 µg/mL (≈ 0.077 µM) | 0.06 µg/mL (≈ 0.154 µM) | 0.016 µg/mL (≈ 0.0411 µM) | 1 µg/mL (≈ 2.57 µM) | 0.016 µg/mL (≈ 0.0411 µM) | 2 µg/mL (≈ 5.14 µM) | 0.25 µg/mL (≈ 0.642 µM) | 0.25 µg/mL (≈ 0.642 µM) | 1 µg/mL (≈ 2.57 µM) | 0.5 µg/mL (≈ 1.28 µM) | 2 µg/mL (≈ 5.14 µM) | 0.016 µg/mL (≈ 0.0411 µM) | 0.125 µg/mL (≈ 0.321 µM) | MIC (Streptococcus pneumoniae [9]): 2 µg/mL (≈ 5.14 µM); MIC (Streptococcus pneumoniae [15]): 1 µg/mL (≈ 2.57 µM) |
| C[C@@H](O)[C@H]1C(=O)N2C(C(=O)O)=C(SCCNC=N)C[C@H]12 [IMIPENEM ANHYDROUS] | 0.002 µg/mL (≈ 0.00668 µM) | 0.002 µg/mL (≈ 0.00668 µM) | 0.03 µg/mL (≈ 0.1 µM) | 0.016 µg/mL (≈ 0.0534 µM) | 0.016 µg/mL (≈ 0.0534 µM) | 0.03 µg/mL (≈ 0.1 µM) | 0.016 µg/mL (≈ 0.0534 µM) | 0.125 µg/mL (≈ 0.418 µM) | 0.25 µg/mL (≈ 0.835 µM) | 0.004 µg/mL (≈ 0.0134 µM) | 0.008 µg/mL (≈ 0.0267 µM) | 0.008 µg/mL (≈ 0.0267 µM) | 0.008 µg/mL (≈ 0.0267 µM) | 0.016 µg/mL (≈ 0.0534 µM) | 0.03 µg/mL (≈ 0.1 µM) |  |
| CC[C@H]1OC(=O)[C@H](C)C(=O)[C@H](C)[C@@H](O[C@@H]2O[C@H](C)C[C@H](N(C)C)[C@H]2O)[C@](C)(OC)C[C@@H](C)C(=O)[C@H](C)[C@H]2N(CCCCn3cnc(-c4cccnc4)c3)C(=O)O[C@]12C [TELITHROMYCIN] | 0.008 µg/mL (≈ 0.00985 µM) | 0.004 µg/mL (≈ 0.00493 µM) | 0.016 µg/mL (≈ 0.0197 µM) |  | 0.004 µg/mL (≈ 0.00493 µM) | 0.06 µg/mL (≈ 0.0739 µM) | 0.004 µg/mL (≈ 0.00493 µM) | 0.004 µg/mL (≈ 0.00493 µM) | 0.004 µg/mL (≈ 0.00493 µM) | 0.06 µg/mL (≈ 0.0739 µM) |  | 1 µg/mL (≈ 1.23 µM) | 0.03 µg/mL (≈ 0.0369 µM) | 0.06 µg/mL (≈ 0.0739 µM) | 0.125 µg/mL (≈ 0.154 µM) | MIC (Streptococcus pneumoniae [18]): 32 µg/mL (≈ 39.4 µM); MIC (Streptococcus pneumoniae [19]): 0.06 µg/mL (≈ 0.0739 µM); MIC (Streptococcus pneumoniae [20]): 0.5 µg/mL (≈ 0.616 µM); MIC (Streptococcus pneumoniae [21]): 0.25 µg/mL (≈ 0.308 µM); MIC (Streptococcus pneumoniae [22]): > 64 µg/mL; MIC (Streptococcus pneumoniae [23]): 4 µg/mL (≈ 4.93 µM); MIC (Streptococcus pneumoniae [24]): 0.25 µg/mL (≈ 0.308 µM); MIC (Streptococcus pneumoniae [25]): 2 µg/mL (≈ 2.46 µM); MIC (Streptococcus pneumoniae [26]): 2 µg/mL (≈ 2.46 µM) |
| CO/N=C(\C(=O)N[C@@H]1C(=O)N2C(C(=O)O)=C(CSc3nc(=O)c(O)nn3C)CS[C@H]12)c1csc(N)n1 [CEFTRIAXONE] | 0.03 µg/mL (≈ 0.0541 µM) | 0.016 µg/mL (≈ 0.0289 µM) | 0.125 µg/mL (≈ 0.225 µM) | 0.25 µg/mL (≈ 0.451 µM) | 0.125 µg/mL (≈ 0.225 µM) | 0.03 µg/mL (≈ 0.0541 µM) | 0.125 µg/mL (≈ 0.225 µM) | 1 µg/mL (≈ 1.8 µM) | 2 µg/mL (≈ 3.61 µM) | 0.016 µg/mL (≈ 0.0289 µM) | 0.016 µg/mL (≈ 0.0289 µM) | 0.016 µg/mL (≈ 0.0289 µM) | 0.03 µg/mL (≈ 0.0541 µM) | 0.03 µg/mL (≈ 0.0541 µM) | 0.06 µg/mL (≈ 0.108 µM) |  |
| CN(C)c1cc(NC(=O)CNC(C)(C)C)c(O)c2c1C[C@H]1C[C@H]3[C@H](N(C)C)C(O)=C(C(N)=O)C(=O)[C@@]3(O)C(O)=C1C2=O [TIGECYCLINE] | 0.03 µg/mL (≈ 0.0512 µM) | 0.016 µg/mL (≈ 0.0273 µM) | 0.03 µg/mL (≈ 0.0512 µM) | 0.03 µg/mL (≈ 0.0512 µM) | 0.03 µg/mL (≈ 0.0512 µM) | 0.03 µg/mL (≈ 0.0512 µM) | 0.03 µg/mL (≈ 0.0512 µM) | 0.03 µg/mL (≈ 0.0512 µM) | 0.016 µg/mL (≈ 0.0273 µM) | 0.03 µg/mL (≈ 0.0512 µM) | 0.016 µg/mL (≈ 0.0273 µM) | 0.06 µg/mL (≈ 0.102 µM) | 0.016 µg/mL (≈ 0.0273 µM) | 0.016 µg/mL (≈ 0.0273 µM) | 0.03 µg/mL (≈ 0.0512 µM) |  |
